# PglD inh – C. jejuni PglD acetyltransferase inhibitors, primary screen, biochemical, DTNB colorimetric, single point; AID 602405, 2012; actives 0.098% (n = 360,000); inhibition, % at 12.5 µM; purified PglD enzyme, DTNB colorimetric CoA detection; in the data active means inhibition above about 16%, passing the limit was not always enough; inconclusive means no clear call, values can overlap the other calls
# FN deposition inh – inhibitors of fibronectin matrix deposition, primary screen, AH1F cells, Alexa488-fibronectin fluorescence, plate reader | actives 0.086% (n = 350,000) | AID 743247, 2014 | inhibition, % at 12.6 µM | AH1F fibroblasts, overnight;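 active means mean inhibition across replicates of 30% or more, regardless of how many single replicates reach that level; inconclusive means mean under 30% yet at least half of replicates reach 30%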
#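 test system = AH1F fibroblasts assembling fluorescent fibronectin matrix | quantity = 10000 AH1F cells per well | buffer or medium = DMEM plus 2% serum, read in PBS | doses = single dose, pinned | incubation = 1 h cell attachment, overnight exposure to compound and label | detection = fluorescence at 485 nm excitation, 525 nm emission | read-out basis = inhibition from reduced deposited-fibronectin fluorescence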
# PGC1a acetyl inh – inhibitors of PGC1a acetylation signal, primary screen, cell-based, U2OS, AlphaScreen, inhibitor mode. AlphaScreen anti-acetyl-lysine; with virally co-expressed GCN5 acetyltransferase. inhibition, % at 15.6 µM. actives 0.17% (n = 350,000);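 active means every replicate shows inhibition of at least 40%; inconclusive means mean inhibition at least 40% but some replicate below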
# DENV2 CPE rescue – inhibitors of DENV2 cytopathic effect, primary screen, cell-based, plate reader, single concentration; DENV2-infected cells, cytopathic effect rescue; CPE inhibition, % at 9.99 µM; actives 1.7% (n = 350,000); AID 651640, 2012; in the data active means CPE inhibition above about 20%, passing the limit was not always enough; inconclusive means no clear call, values can overlap the other calls; tested in BHK-21 cells
# Env fusion inh – inhibitors of HIV-1 Env-driven cell-cell fusion, primary screen, HeLa-JRFL effector, CEM21 target cells, luciferase; inhibition, % at 12.3 µM; actives 1.1% (n = 360,000); AID 651610, 2012;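 active means mean replicate inhibition score of at least 50 and every replicate individually at or above 50; inconclusive means only one of the two criteria met; inactive means mean below 50 and not all replicates reaching 50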
# Ecoli rRNA inh – reduced GFP signal of wild-type E. coli, primary screen, bacterial rRNA inhibitor project, GFP/RFP fluorescence, OD600, single point; E. coli WT GFP vs humanized-ribosome RFP mutants, 24 h; hits give low values; DMSO median 0, no signal -100; GFP signal change (wild-type ribosome), % (test concentration not listed); actives 1.6% (n = 350,000);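 active means significant combined selectivity score with lowered wild-type GFP, culture density cut under 30%, mutant RFP and density less affected; inactive means any of these conditions unmet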
# A number is an active result; 0 = inactive; ? = inconclusive; - = no result shown; [ ] = remark or other dose. Compounds with a hit are over-represented: about 3.5% of the library has one in this group of screens.
SMILES,PglD inh,FN deposition inh,PGC1a acetyl inh,DENV2 CPE rescue,Env fusion inh,Ecoli rRNA inh
CC(C)NC(=O)N(C)C[C@H]1Oc2ccc(NC(=O)C3CC3)cc2CC(=O)N([C@H](C)CO)C[C@H]1C,0,-,0,0,0,0
C[C@@H]1CN([C@H](C)CO)C(=O)c2cc(NC(=O)C3CCCCC3)ccc2O[C@@H](C)CCCCO[C@H]1CN(C)S(=O)(=O)c1cn(C)cn1,0,-,-,0,0,0
COc1ccc2c(c1)c(C(C)=O)c(C)n2-c1ccccc1OC,-,0,0,0,0,-35.6
Cc1noc(C)c1NC(=O)N[C@H]1C=C[C@H](CC(=O)N2CCCCC2)O[C@H]1CO,0,0,0,0,0,0
COc1ccc(NC(=O)N(C)C[C@H]2Oc3ccc(NC(=O)CCN4CCOCC4)cc3CC(=O)N([C@@H](C)CO)C[C@H]2C)cc1,0,-,0,0,-,0
O=C(C[C@@H]1CC[C@H](NS(=O)(=O)c2ccc(F)cc2)[C@@H](CO)O1)NCCc1ccncc1,0,0,0,0,0,0
Cc1cc(C2=NNC(=NCCc3ccccc3)SC2)c(C)n1-c1c(C)n(C)n(-c2ccccc2)c1=O,0,0,63,0,0,0
Cc1ccnn1CC(=O)N/N=C/c1c[nH]c2ccccc12,0,0,0,0,0,-39
COC(=O)c1c(CC[C@@H](CO)NC(=O)N2CCC[C@H]2Cn2cc(C3(O)CCCCC3)nn2)oc(C(C)=O)c1C(=O)OC,-,-,0,0,0,-
COc1cc(NC(=O)CSCC(=O)Nc2cccc(C(F)(F)F)c2)c(Cl)cc1Cl,0,-,0,0,-,-30.8
CC(C)C[C@@]12C(=O)N(c3cccc(Cl)c3)C(=O)N1[C@H](c1ccc(Br)cc1)[C@@H]1C(=O)N(C(C)(C)C)C(=O)[C@@H]12,0,0,0,0,91,0
COc1ccc(CNC(=O)CN(C)CC(=O)Nc2ccccc2Br)cc1,0,0,0,0,0,0
COc1cc(NC(=O)c2ccccc2)c(OC)cc1Cl,0,-,0,-,-,-
Cc1ccn2c(NC3CCCCC3)c(-c3cccc(-c4cccc(Cl)c4)c3)nc2c1,0,0,0,0,69.6,0
Cc1ccccc1/C=C/C(=O)c1ccc([N+](=O)[O-])o1,-,42,-,0,0,0
COc1ccc(CN2[C@@H](CO)[C@@H]3c4ccccc4NC[C@@H]32)cc1,0,0,0,66,-,0
C[C@@H]1CN([C@H](C)CO)C(=O)c2cc(NC(=O)Nc3cccc4ccccc34)ccc2O[C@@H]1CN(C)C(=O)Nc1ccc2c(c1)OCO2,0,-,0,33.0,0,0
O/N=C/c1ccnc(SCc2ccc(Cl)cc2)n1,-,0,-,0,0,0
C[C@H]1CN([C@@H](C)CO)C(=O)c2cccc(NC(=O)C3CC3)c2O[C@H]1CN(C)S(=O)(=O)c1ccc(Cl)cc1,0,-,0,0,-,0
Cc1ccc(S(=O)(=O)Nc2ccc3c(c2)C(=O)N([C@@H](C)CO)C[C@@H](C)[C@@H](CN(C)C(=O)c2ccccc2)OCCCC[C@@H](C)O3)cc1,0,0,0,0,0,0
CO[C@@H]1CN(C)C(=O)c2cc(NC(=O)c3ccccc3)ccc2OC[C@@H](C)N(C(=O)C2CC2)C[C@H]1C,0,0,0,0,0,0
C[C@@H]1CN([C@H](C)CO)C(=O)c2cc(NS(=O)(=O)c3ccccc3)ccc2O[C@@H](C)CCCCO[C@H]1CN(C)Cc1ccc(Cl)c(Cl)c1,0,-,0,23,0,0
COc1ccc(C2NC(=O)NC(C)=C2C(=O)Nc2cccc(C)c2C)cc1 (stereo not drawn),0,0,0,60,0,0
COc1ccccc1N1CCN(C(=O)c2oc3ccc(Br)cc3c2C)CC1,-,0,-,0,0,0
CCOC(=O)[C@H]1[C@H]2COc3ccc(Cl)cc3[C@H]2N2C(=O)CNC(=O)[C@@]12C,0,0,0,0,0,0
SMILES,PglD inh,FN deposition inh,PGC1a acetyl inh,DENV2 CPE rescue,Env fusion inh,Ecoli rRNA inh
Cc1ccc(S(=O)(=O)NCC(=O)OCC(=O)N(Cc2ccccc2)C(C)(C)C)cc1,-,0,-,93,0,0
C[C@@H]1CN([C@H](C)CO)C(=O)Cc2cc(NC(=O)C3CCCCC3)ccc2O[C@@H]1CN(C)C(=O)Nc1ccc(F)cc1,0,0,0,0,0,0
Cc1noc(C)c1S(=O)(=O)Nc1ccc2c(c1)CC(=O)N([C@H](C)CO)C[C@H](C)[C@@H](CN(C)S(=O)(=O)c1ccc(Cl)cc1)O2,0,0,0,0,0,0
Cc1nn(C)c(Cl)c1NC(=O)OCc1ccc(Cl)cc1Cl,0,0,-,-,73,-
CC(=O)Oc1c(Sc2ccccc2[N+](=O)[O-])c(C)nn1C(C)(C)C,-,0,0,0,0,0
CN1/C(=C\C(=O)COC(=O)c2nccnc2N)C(C)(C)c2ccccc21,0,0,-,0,58,0
N#C[C@H]1[C@@H](c2ccccc2-c2ccccc2F)[C@H](CO)N1C(=O)C1CC1,-,0,0,26,-,0
C[C@@H]1CN([C@H](C)CO)C(=O)c2cc(C#Cc3ccncc3)cnc2O[C@@H]1CN(C)S(=O)(=O)c1ccccc1F,0,-,0,0,60.4[16.7 µM],0
CCOC(=O)[C@H]1[C@H]2COc3ccc(Br)cc3[C@@H]2N2C(=O)N(c3ccc(F)cc3)C(=O)[C@@]12C,0,0,0,0,0,0
COC(=O)c1[nH]c2ccccc2c1NC(=O)/C=C/c1ccc2c(c1)OCO2,0,0,0,38,0,0
CCN(C[C@H]1[C@H](c2ccc(-c3ccccc3)cc2)[C@H](CO)N1C(C)=O)C(C)=O,0,-,0,0,-,0
CCCN1C[C@@H](C)[C@@H](OC)CN(C)C(=O)c2cc(NC(=O)Nc3c(C)noc3C)ccc2OC[C@H]1C,0,0,0,0,-,0
O=C(C[C@H]1CC[C@H]2[C@@H](COC[C@@H](O)CN2Cc2ccncc2)O1)NCc1ccccc1Cl,0,0,0,0,-,0
CN(C)C(=O)CCC(=O)N1CCCC(C(=O)c2ccc3c4c(cccc24)CC3)C1 (stereo not drawn),0,-,0,0,80,0
C/C=C/c1ccc([C@H]2[C@@H](CO)N[C@@H]2CNC(=O)C2CCC2)cc1,-,-,-,34,-,0
CCCNC(=O)C[C@H]1C[C@@H]2c3cc(NC(=O)C4CCC4)ccc3O[C@@H]2[C@H](CO)O1,0,0,0,0,-,0
Cc1ccsc1/C=N\Nc1cn[nH]c(=O)c1Cl,-,0,0,0,56.0,0
CCCC#Cc1ccc2c(c1)O[C@H](CN(C)Cc1ccc3c(c1)OCO3)[C@@H](C)CN([C@H](C)CO)S2(=O)=O,0,0,0,0,0,0
CCOC(=O)CNC(=O)N(C)[C@H]1C[C@H]2c3[nH]c4ccccc4c3CCN2C(=O)[C@H]1[C@H](C)O,0,0,0,24,0,0
Nc1[nH]c(C(=O)c2ccccc2)c(-c2ccc(Cl)cc2)c1C(=O)c1c[nH]c2ccccc12,-,0,-,28,0,-
CCCNC(=O)Nc1ccc2c(c1)OC[C@H](C)N(C(=O)c1ccccc1F)C[C@@H](C)[C@H](OC)CN(C)C2=O,0,0,0,40.1,-,0
